TRPC6 act: mouse TRPC6 channel activation; Q61143; HEK293-TRPC6 membrane potential dye fluorescence; stronger effect = higher value; B-score at 10 µM; 0.13% of 310,000 active;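 active = B-score of the integrated fluorescence ratio above library mean plus 3 SD, and starting fluorescence ratio within library mean plus 5 SD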;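 also: higher score means more depolarization so channel activation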
TRPC4 act: TRPC4 (mouse) channel activation; HEK293 TRPC4beta/mu-opioid, Fluo4 calcium fluorescence; stronger effect = higher value; Q9QUQ5; B-score at 10 µM; 0.49% of 310,000 active; AID 2237;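 active = B-score above 5 SD of library B-scores, and initial fluorescence ratio not above library mean plus 5 SD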;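 also: positive B-score marks a calcium rise read as TRPC4 activation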
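Assay system – TRPC4beta and mu-opioid receptor HEK293 stable cells · Measured by – Fluo4 fluorescence, kinetic · Schedule – dye loading 45 min room temperature, 110 s kinetic read · Read-out – B-scored integrated calcium fluorescence ratio · Controls – buffer and maximal DAMGO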
TRPC4 block: TRPC4 (mouse) channel inhibition; Q9QUQ5; HEK293 TRPC4beta/mu-opioid, DAMGO-evoked Fluo4 calcium flux; stronger effect = lower value; B-score at 10 µM; 0.39% of 300,000 active; AID 2247;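 active = B-score over 3 SD under the library average, no early fluorescence shift, positive overall ratio signal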
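Assay system: TRPC4beta/mu-opioid receptor HEK293 cell line; compound dosing: single concentration per test compound; detection: Fluo4 Ca2+ flux fluorescence; evaluation: per-well B score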
Kir21 inh: blocks the mouse Kir2.1 inward-rectifier potassium channel; HEK293-Kir2.1, FluxOR thallium flux fluorescence; stronger effect = lower value; B-score at 10 µM; 0.85% of 310,000 active; AID 1672;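 active = fluorescence ratio B-score at or below minus 3 SD of library scores, with starting-brightness B-score within 2 SD, cut at about -4.2 in these data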;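 also: channel flux triggered by added potassium and thallium sulfate stimulus; B-score of peak minus minimum fluorescence over baseline after thallium stimulus; more negative B-score means stronger Kir2.1 block with less thallium influx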
Target sequence (P35561 whole entry, looked up): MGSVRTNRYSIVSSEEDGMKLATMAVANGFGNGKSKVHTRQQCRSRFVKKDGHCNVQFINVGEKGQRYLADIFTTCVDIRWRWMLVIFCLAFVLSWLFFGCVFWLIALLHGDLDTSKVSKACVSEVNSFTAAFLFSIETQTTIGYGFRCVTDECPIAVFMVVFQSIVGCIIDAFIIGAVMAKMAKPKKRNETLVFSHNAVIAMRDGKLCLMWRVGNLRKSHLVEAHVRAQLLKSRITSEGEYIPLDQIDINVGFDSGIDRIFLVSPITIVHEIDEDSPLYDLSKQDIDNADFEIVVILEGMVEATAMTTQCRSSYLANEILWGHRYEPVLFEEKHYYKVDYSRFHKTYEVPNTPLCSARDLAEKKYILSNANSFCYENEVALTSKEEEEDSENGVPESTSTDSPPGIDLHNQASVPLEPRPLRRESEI
TRPC6 inhibitor: blocks the mouse TRPC6 cation channel. AID 2553. B-score at 10 µM. Q61143. 1.1% of 310,000 active. HEK293-TRPC6, membrane potential dye, ACh-evoked depolarization; stronger effect = lower value;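 active = B-score under library mean minus 3 SD, initial fluorescence not abnormally high, positive integrated signal ratio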;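 also: B-score derived from integrated fluorescence ratio over the kinetic read; more negative B-score means stronger inhibition of depolarization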
TRPC4 PAM: allosteric potentiators of mouse TRPC4 channel; Q9QUQ5; 0.42% of 310,000 active; B-score at 10 µM; AID 2227; HEK293 TRPC4beta/mu-opioid, DAMGO EC20, Fluo-4 Ca2+ flux; stronger effect = higher value;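 active = B-score of calcium response area above 5 SD of library B-scores, with initial fluorescence ratio within 5 SD of library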;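 also: B-score of integrated fluorescence ratio over time as area under calcium response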
Starred values were filed as active, the others as inactive; i = inactive; ! = a repeat was not active. This is a sample that favours compounds with a hit; in the whole collection about 3% have one here.

SMILES | TRPC6 act | TRPC4 act | TRPC4 block | Kir21 inh | TRPC6 inhibitor | TRPC4 PAM
CC(C)(C)OC(=O)N[C@@H](Cc1ccccc1)c1nnc(SCC(N)=O)o1 | i | i | i | -0.01 | i | i
CCCOc1ccc(C(=O)NNC(=S)NC(=O)c2ccco2)cc1 | i | 217* | i | -0.62 | i | i
CC(C(=O)NCCCc1ccccc1)c1ccc([N+](=O)[O-])cc1 (stereo unspecified) | i | i | i | -4.42* | i | i
COc1ccc(S(=O)(=O)N(C)c2ccccc2)c2cccnc12 | i | i | i | -5.1* | i | i
COc1ccc(CCNc2ncnc3sc(C)cc23)cc1OC | i | i | i | -6.23* | i | i
Cc1ccccc1SCC(=O)Nc1cc(C(F)(F)F)ccc1N1CCOCC1 | i | i | i | -1.4 | i | i
CCOC(=O)c1cc2c(=O)n3ccccc3nc2n(C(C)C)c1=NC(=O)c1c(-c2ccccc2Cl)noc1C | i | i | -8* | -0.08 | i | i
Cc1ccc(-n2cccc2C(=S)N=P(N(C)C)(N(C)C)N(C)C)cc1 | i | i | i | -11.5* | i | i
Cc1ccc(C)c(OCCCCn2ccnc2)c1 | i | 133* | i | -1.8 | i | i
NC(=O)CSc1nnc(-c2ccccn2)n1Cc1ccco1 | i | i | i | 0.95 | i | i
COc1cc(OC)cc(C(=O)Nn2cc(C(=O)Nc3c(F)cccc3F)c3ccccc3c2=O)c1 | i | i | i | 0.41 | i | i
Cc1cccc(C)c1OCCCN1CCCC1 | i | i | i | 0.12 | i | 14*
CC(=O)c1ccc(N2CCN(C(=O)CCS(=O)(=O)c3ccc4c(c3)NC(=O)CS4)CC2)cc1 | i | i | i | 0.13 | i | 17*
Nc1cc(=O)[nH]c(=O)n1CCc1ccccc1 | i | i | i | -0.67 | i | i
c1csc(Cn2c(-c3cccs3)nc3ccccc32)c1 | i | i | i | -3.53 | i | i
CC(C)(C)C1=CC(O)(c2ccccc2)C=C(C(C)(C)C)C1=O | i | i | i | -1.76 | i | i
Cc1cccn2c(=O)c3cc(C(=O)NC4CCCCC4)c(=N)n(Cc4ccccc4)c3nc12 | i | i | i | 1.13 | i | i
COc1c(/C=N/Nc2ccc(C(=O)O)cc2)c(CCN(C)C(C)=O)cc2c1OCO2 | i | i | i | -0.08 | i | i
COc1ccccc1C1c2ccc3ccccc3c2Oc2ncn(CCN(C)C)c(=N)c21 (stereo unspecified) | i | i | i | -5.21* | i | i
Cc1ccc(C(C)C)c(OCCNS(C)(=O)=O)c1 | i | i | i | -0.3 | i | i
CCOc1ccccc1NC(C)C(=O)Nc1cc(C(F)(F)F)ccc1N1CCOCC1 (stereo unspecified) | i | i | i | 1.94 | i | i
N#CC1=C(S)N(c2ccccc2)C(c2ccc(-c3ccc(Cl)c(Cl)c3)o2)NC1=O (stereo unspecified) | i | i | i | -6.21* | i | i
CCCCN(C(=O)c1ccc2c(c1)OCO2)c1ccccc1 | i | i | i | -5.4* | i | i
COc1ccc(CN(C(=O)c2ccco2)c2ccccc2)cc1 | i | i | i | -4.22* | i | i
COc1ccc(N2CCN(C(=O)CCS(=O)(=O)c3ccc4c(c3)NC(=O)C(C)S4)CC2)cc1 (stereo unspecified) | i | i | i | 2.52 | i | i
SMILES | TRPC6 act | TRPC4 act | TRPC4 block | Kir21 inh | TRPC6 inhibitor | TRPC4 PAM
CCOc1cc(/C=C2\C(=O)ON=C2c2ccccc2)cc(Br)c1O | 17.3* | i | i | -7.29* | i | i
Cc1ccc(O)c(O)c1 | i | i | i | -0.22 | i | i
CCC(C)(C)NC(=O)c1ccc(S(=O)(=O)N2CCCCCC2)cc1 | i | i | i | 0.64 | i | i
Cc1ccn2c(NC3CCCC3)c(-c3cccs3)nc2c1 | i | i | -6* | -2.18 | i | i
CCN(c1ccccc1)S(=O)(=O)c1cccc(C(=O)N(C)CCOc2ccccc2)c1 | i | i | i | 1.62 | i | i
CCc1nc(C)cn1S(=O)(=O)c1cc(Br)c(C)cc1OC | i | i | i | -12* | i | i
CCOc1ccc(NS(=O)(=O)c2ccc(C(=O)NCc3ccccn3)cc2)cc1 | i | 44* | i | 0.18 | i | i
CC(=C/c1ccccc1)/C=N/n1c(-c2ccncc2)n[nH]c1=S | i | i | i | 2.11 | i | 15*
COc1ccc(N)c2c1C(=O)c1ccccc1C2=O | i | i | i | 2.23 | i | i
Clc1ccc(CN=C(Nc2ccccc2)NC2CCCCC2)cc1 | i | i | i | -5.23* | i | i
CCOC(=O)C1=NN(C(=O)COc2ccccc2)C(O)(c2ccc(Br)cc2)C1 (stereo unspecified) | i | 47* | i | 0.05 | i | i
CCOc1ccc2c(c1)-c1c(ssc1=S)C(C)(C)N2C(=O)CSC1=NCCS1 | i | i | i | 1.39 | i | i
O=C(NC1CCCC1)C(c1cccnc1)N(C(=O)c1csnn1)c1ccc(F)cc1 (stereo unspecified) | i | i | i | 0.5 | i | i
Cc1ccnc(NC(=O)c2cccc(S(=O)(=O)N3CCCC3)c2)c1 | i | i | i | -0.04 | i | i
CN1CCCC(OC(=O)c2cc(Cl)cc(Cl)c2)C1 (stereo unspecified) | i | 193* | i | -4.26* | i | i
CC(C)(C)c1nc(SCC(=O)NCc2ccco2)c2ccccc2n1 | i | i | i | -8.04* | i | i
O=c1[nH][nH]c(-c2ccccc2)c1C=Nc1ccc(Cl)cc1 | i | i | i | 1.39 | i | 84*
OCC1(CCc2ccccc2)CCN(Cc2cccn2-c2cccnc2)CC1 | i | 57* | i | -1.07 | i | i
COc1cccc(CN(C)Cc2nc3cc(C(F)(F)F)ccc3c(=O)[nH]2)c1 | i | i | i | 1.05 | i | i
